Experimental data from ChEMBL document CHEMBL1909601, “Synthesis and structure-activity relationship studies of dihydronaphthyridinediones as a novel structural class of potent and selective PDE7 inhibitors” (Bioorg Med Chem Lett, 2011).

Assays:
[1] = molecular target: High affinity 3',5'-cyclic-AMP phosphodiesterase 7A (Homo sapiens, UniProt Q13946); experiment: Inhibition of human recombinant PDE7A1 expressed in baculovirus infected insect Sf21 cells after 30 mins by scintillation proximity assay
Sequence of High affinity 3',5'-cyclic-AMP phosphodiesterase 7A (Q13946 whole entry): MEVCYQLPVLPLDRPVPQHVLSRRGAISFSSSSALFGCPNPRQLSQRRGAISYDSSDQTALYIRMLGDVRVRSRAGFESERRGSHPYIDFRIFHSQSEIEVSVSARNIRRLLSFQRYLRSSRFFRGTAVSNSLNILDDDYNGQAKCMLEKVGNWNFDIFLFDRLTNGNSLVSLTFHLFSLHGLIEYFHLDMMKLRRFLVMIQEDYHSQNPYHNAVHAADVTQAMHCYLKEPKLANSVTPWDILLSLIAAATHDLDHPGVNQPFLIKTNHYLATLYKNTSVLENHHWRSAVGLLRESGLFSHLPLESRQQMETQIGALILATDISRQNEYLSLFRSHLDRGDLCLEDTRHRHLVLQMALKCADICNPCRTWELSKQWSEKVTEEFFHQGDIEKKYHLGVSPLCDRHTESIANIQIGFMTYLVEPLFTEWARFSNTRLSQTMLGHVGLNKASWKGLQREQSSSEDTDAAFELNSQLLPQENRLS
Method in brief: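 Full-length human recombinant PDE7A1 produced in baculovirus-infected Sf21 cells. SPA read-out with [3H]-cAMP at 20 nM in 80 mM Tris/10 mM MgSO4, pH 7.4. Reaction run 30 min at 37 °C before bead addition and scintillation counting. Background measured without enzyme. IC50 derived.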

Homo sapiens = species on record: Homo sapiens; experiment: Selectivity ratio of IC50 for human recombinant PDE4A4 to IC50 for human recombinant PDE7A1
Method in brief: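 Ratio of IC50 values for the two enzymes. PDE4A4 run at 500 nM [3H]-cAMP with a 10 µM rolipram background; PDE7A1 run at 20 nM [3H]-cAMP with a no-enzyme background. Both used full-length human enzymes from Sf21 cells, 30 min at 37 °C, pH 7.4 Tris/MgSO4, SPA read-out.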

[2] = molecular target: 3',5'-cyclic-AMP phosphodiesterase 4A (Homo sapiens, UniProt P27815); experiment: Inhibition of human recombinant PDE4A4 expressed in baculovirus infected insect Sf21 cells after 30 mins by scintillation proximity assay
Sequence of 3',5'-cyclic-AMP phosphodiesterase 4A (P27815 whole entry): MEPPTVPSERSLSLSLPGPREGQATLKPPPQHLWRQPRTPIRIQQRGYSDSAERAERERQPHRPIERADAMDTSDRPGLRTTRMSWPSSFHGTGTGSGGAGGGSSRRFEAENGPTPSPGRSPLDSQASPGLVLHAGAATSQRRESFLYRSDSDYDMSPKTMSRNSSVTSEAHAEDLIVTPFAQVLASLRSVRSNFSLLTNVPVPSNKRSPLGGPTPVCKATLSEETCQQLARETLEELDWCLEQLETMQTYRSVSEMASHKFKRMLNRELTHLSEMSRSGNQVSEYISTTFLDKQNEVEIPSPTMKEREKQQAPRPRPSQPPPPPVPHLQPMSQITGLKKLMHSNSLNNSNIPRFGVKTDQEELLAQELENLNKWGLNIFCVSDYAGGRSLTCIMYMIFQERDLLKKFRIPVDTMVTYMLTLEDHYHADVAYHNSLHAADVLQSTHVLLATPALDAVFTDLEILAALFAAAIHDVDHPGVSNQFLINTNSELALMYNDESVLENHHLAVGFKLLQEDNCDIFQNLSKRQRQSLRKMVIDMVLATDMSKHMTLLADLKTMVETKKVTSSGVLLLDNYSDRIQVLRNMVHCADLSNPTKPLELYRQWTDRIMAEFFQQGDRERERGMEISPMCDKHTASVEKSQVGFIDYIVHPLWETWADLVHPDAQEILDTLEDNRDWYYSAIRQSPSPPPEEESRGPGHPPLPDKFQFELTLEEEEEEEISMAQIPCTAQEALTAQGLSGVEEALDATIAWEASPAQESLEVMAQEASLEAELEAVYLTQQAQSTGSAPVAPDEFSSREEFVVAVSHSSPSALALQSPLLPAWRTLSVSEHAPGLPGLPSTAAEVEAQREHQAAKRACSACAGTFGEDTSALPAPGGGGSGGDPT
Method in brief: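 Full-length human recombinant enzyme expressed in baculovirus-infected Sf21 cells. Scintillation proximity assay with 500 nM [3H]-cAMP substrate in 80 mM Tris/10 mM MgSO4, pH 7.4. Incubated 30 min at 37 °C, then SPA beads added and plates counted. Background taken in presence of 10 µM rolipram. IC50 reported.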

[3] = molecular target: cGMP-inhibited 3',5'-cyclic phosphodiesterase 3A (Homo sapiens, UniProt Q14432); experiment: Inhibition of human recombinant PDE3A
Sequence of cGMP-inhibited 3',5'-cyclic phosphodiesterase 3A (Q14432 whole entry): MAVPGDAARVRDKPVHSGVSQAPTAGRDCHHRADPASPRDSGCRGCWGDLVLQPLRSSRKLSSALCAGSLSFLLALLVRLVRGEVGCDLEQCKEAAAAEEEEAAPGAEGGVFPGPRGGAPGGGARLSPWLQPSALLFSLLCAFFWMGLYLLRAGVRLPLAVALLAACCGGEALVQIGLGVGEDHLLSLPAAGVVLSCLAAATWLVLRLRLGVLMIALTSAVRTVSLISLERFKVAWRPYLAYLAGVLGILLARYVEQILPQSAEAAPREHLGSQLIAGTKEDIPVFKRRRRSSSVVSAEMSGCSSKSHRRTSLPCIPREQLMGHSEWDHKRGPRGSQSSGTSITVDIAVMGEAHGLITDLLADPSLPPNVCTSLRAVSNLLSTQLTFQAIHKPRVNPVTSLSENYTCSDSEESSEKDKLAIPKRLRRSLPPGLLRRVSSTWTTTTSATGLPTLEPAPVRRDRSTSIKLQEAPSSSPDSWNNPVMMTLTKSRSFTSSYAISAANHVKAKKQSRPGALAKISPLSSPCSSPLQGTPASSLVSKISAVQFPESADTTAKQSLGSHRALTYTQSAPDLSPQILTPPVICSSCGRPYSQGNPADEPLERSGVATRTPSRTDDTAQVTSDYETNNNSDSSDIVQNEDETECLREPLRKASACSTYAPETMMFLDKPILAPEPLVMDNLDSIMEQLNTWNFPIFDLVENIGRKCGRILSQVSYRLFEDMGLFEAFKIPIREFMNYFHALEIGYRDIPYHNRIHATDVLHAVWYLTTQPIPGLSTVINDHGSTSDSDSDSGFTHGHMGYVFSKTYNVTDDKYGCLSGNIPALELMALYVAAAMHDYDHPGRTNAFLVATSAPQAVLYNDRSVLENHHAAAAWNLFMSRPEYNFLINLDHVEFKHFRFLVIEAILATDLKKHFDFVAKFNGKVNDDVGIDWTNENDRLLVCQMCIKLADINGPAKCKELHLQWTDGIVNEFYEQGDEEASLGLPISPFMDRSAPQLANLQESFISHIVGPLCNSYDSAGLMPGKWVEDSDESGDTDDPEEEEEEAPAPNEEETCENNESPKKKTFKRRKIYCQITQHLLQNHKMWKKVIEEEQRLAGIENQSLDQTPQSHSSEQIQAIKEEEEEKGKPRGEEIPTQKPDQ

[4] = molecular target: Dual 3',5'-cyclic-AMP and -GMP phosphodiesterase 11A (Homo sapiens, UniProt Q9HCR9); experiment: Inhibition of human recombinant PDE11A
[5] = molecular target: Dual specificity calcium/calmodulin-dependent 3',5'-cyclic nucleotide phosphodiesterase 1B (Homo sapiens, UniProt Q01064); experiment: Inhibition of human recombinant PDE1B
Sequence of Dual specificity calcium/calmodulin-dependent 3',5'-cyclic nucleotide phosphodiesterase 1B (Q01064 whole entry): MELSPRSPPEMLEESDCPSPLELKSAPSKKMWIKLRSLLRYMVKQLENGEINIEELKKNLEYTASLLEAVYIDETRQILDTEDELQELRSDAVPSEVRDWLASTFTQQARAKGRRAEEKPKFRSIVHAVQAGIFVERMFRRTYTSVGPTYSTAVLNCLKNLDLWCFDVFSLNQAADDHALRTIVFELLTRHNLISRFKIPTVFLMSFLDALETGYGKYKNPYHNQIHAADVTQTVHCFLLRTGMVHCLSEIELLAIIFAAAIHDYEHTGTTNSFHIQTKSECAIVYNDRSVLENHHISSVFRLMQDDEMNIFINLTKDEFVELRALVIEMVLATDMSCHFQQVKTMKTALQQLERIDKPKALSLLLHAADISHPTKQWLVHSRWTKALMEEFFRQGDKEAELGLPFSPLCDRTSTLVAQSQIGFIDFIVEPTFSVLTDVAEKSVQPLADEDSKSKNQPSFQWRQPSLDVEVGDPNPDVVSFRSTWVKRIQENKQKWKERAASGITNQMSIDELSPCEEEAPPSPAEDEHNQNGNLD

[6] = molecular target: cGMP-dependent 3',5'-cyclic phosphodiesterase (Homo sapiens, UniProt O00408); experiment: Inhibition of human recombinant PDE2A
[7] = molecular target: High affinity cGMP-specific 3',5'-cyclic phosphodiesterase 9A (Homo sapiens, UniProt O76083); experiment: Inhibition of human recombinant PDE9A
[8] = molecular target: High affinity cAMP-specific and IBMX-insensitive 3',5'-cyclic phosphodiesterase 8A (Homo sapiens, UniProt O60658); experiment: Inhibition of human recombinant PDE8A
Sequence of High affinity cAMP-specific and IBMX-insensitive 3',5'-cyclic phosphodiesterase 8A (O60658 whole entry): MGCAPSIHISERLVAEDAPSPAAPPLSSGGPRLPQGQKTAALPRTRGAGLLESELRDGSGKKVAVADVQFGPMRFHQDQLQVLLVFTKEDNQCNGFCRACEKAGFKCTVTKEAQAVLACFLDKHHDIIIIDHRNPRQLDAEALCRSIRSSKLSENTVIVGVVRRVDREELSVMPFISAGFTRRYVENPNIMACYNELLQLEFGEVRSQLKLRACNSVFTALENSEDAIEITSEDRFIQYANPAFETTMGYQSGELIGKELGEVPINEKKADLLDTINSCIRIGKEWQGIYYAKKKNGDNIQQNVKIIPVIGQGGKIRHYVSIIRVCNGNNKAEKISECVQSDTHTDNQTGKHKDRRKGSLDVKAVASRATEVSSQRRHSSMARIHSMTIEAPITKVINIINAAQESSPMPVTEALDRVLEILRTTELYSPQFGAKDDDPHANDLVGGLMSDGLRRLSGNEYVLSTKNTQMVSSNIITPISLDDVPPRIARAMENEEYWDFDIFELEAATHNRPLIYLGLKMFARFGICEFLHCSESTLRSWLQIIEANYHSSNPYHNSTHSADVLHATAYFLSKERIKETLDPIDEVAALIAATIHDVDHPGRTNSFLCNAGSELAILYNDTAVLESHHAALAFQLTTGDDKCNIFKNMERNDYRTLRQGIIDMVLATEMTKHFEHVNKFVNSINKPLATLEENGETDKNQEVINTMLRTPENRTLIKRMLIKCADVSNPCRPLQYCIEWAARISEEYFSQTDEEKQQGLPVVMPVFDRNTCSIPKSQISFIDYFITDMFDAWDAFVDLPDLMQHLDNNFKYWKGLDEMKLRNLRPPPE

[9] = Inhibition of bovine PDE6; set-up: species or system Bos taurus
[10] = molecular target: cGMP-specific 3',5'-cyclic phosphodiesterase (Homo sapiens, UniProt O76074); experiment: Inhibition of human recombinant PDE5A
[11] = molecular target: cAMP and cAMP-inhibited cGMP 3',5'-cyclic phosphodiesterase 10A (Homo sapiens, UniProt Q9Y233); experiment: Inhibition of human recombinant PDE10A
Sequence of cAMP and cAMP-inhibited cGMP 3',5'-cyclic phosphodiesterase 10A (Q9Y233 whole entry): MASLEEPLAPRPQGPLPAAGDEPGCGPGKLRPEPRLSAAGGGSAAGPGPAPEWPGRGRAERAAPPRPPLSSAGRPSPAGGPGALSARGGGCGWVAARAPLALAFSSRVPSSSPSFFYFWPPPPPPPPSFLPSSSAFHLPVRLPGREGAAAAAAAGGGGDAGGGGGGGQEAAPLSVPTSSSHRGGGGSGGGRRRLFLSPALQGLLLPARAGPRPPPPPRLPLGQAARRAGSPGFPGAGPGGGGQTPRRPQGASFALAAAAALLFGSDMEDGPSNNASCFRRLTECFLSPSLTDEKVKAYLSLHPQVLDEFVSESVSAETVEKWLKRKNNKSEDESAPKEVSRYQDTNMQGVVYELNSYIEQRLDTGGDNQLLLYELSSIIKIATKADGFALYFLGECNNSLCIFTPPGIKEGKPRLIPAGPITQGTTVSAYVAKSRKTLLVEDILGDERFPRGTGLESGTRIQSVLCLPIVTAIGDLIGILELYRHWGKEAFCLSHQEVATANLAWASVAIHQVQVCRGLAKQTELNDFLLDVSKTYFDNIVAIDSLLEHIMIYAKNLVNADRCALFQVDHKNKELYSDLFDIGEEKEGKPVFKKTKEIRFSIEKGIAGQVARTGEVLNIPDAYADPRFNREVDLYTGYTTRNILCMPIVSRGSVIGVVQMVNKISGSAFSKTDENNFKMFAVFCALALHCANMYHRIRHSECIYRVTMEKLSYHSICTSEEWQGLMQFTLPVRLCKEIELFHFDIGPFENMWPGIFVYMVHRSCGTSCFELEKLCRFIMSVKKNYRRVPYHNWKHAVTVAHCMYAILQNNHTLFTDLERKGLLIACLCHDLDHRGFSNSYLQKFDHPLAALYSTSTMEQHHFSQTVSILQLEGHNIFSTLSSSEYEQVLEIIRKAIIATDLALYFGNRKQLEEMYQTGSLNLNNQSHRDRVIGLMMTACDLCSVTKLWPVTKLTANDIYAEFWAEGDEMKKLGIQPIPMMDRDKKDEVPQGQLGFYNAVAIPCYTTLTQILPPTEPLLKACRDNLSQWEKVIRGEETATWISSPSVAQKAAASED

Row | SMILES | IC50 [1] [nM] | Ratio IC50 (Homo sapiens) | IC50 [2] [nM] | IC50 [3] [nM] | IC50 [4] [nM] | IC50 [5] [nM] | IC50 [6] [nM] | IC50 [7] [nM] | IC50 [8] [nM] | IC50 [9] [nM] | IC50 [10] [nM] | IC50 [11] [nM]
1 | NC(=O)c1cccc(NC(=O)c2cn(Cc3c(F)cccc3Cl)c3ccc(=O)[nH]c3c2=O)c1 | 44 | 6 | 580 | – | – | – | – | – | – | – | – | –
2 | CN(C)c1ccc(NC(=O)c2cn(Cc3c(F)cccc3Cl)c3ccc(=O)[nH]c3c2=O)cc1 | 39 | 6 | 402 | – | – | – | – | – | – | – | – | –
3 | CC(=O)c1ccc(NC(=O)c2cn(Cc3c(F)cccc3Cl)c3ccc(=O)[nH]c3c2=O)cc1 | 18 | 6 | 161 | – | – | – | – | – | – | – | – | –
4 | NS(=O)(=O)c1ccc(NC(=O)c2cn(Cc3c(F)cccc3Cl)c3ccc(=O)[nH]c3c2=O)cc1 | 20 | 19 | 385 | – | – | – | – | – | – | – | – | –
5 | CCN(CC)c1ccc(NC(=O)c2cn(Cc3c(F)cccc3Cl)c3ccc(=O)[nH]c3c2=O)cc1 | 60 | > 83 | > 5000 | > 5000 | > 5000 | > 5000 | > 5000 | > 5000 | > 5000 | > 5000 | > 5000 | > 5000
6 | CS(=O)(=O)c1cccc(NC(=O)c2cn(Cc3c(F)cccc3Cl)c3ccc(=O)[nH]c3c2=O)c1 | 59 | 24 | 1420 | – | – | – | – | – | – | – | – | –
7 | CC(=O)c1ccc(NC(=O)c2cn(Cc3c(F)cccc3F)c3ccc(=O)[nH]c3c2=O)cc1 | 29 | – | > 1000 | – | – | – | – | – | – | – | – | –

These reach a lower IC50 [1]. Values come first.

Row | IC50 [1] [nM] | Ratio IC50 (Homo sapiens) | IC50 [2] [nM] | IC50 [3] [nM] | IC50 [4] [nM] | IC50 [5] [nM] | IC50 [6] [nM] | IC50 [7] [nM] | IC50 [8] [nM] | IC50 [9] [nM] | IC50 [10] [nM] | IC50 [11] [nM] | SMILES
8 | 13 | > 77 | > 1000 | > 1000 | > 1000 | > 1000 | > 1000 | > 1000 | > 1000 | > 1000 | > 1000 | > 1000 | O=C(Nc1ccc(N2CCOCC2)cc1)c1cn(Cc2c(F)cccc2Cl)c2ccc(=O)[nH]c2c1=O
9 | 10 | 6 | 90 | – | – | – | – | – | – | – | – | – | NC(=O)c1ccc(NC(=O)c2cn(Cc3c(F)cccc3Cl)c3ccc(=O)[nH]c3c2=O)cc1
10 | 12 | 6 | 73 | – | – | – | – | – | – | – | – | – | CS(=O)(=O)c1ccc(NC(=O)c2cn(Cc3c(F)cccc3Cl)c3ccc(=O)[nH]c3c2=O)cc1
11 | 17 | 6 | 362 | – | – | – | – | – | – | – | – | – | CC(=O)Nc1ccc(NC(=O)c2cn(Cc3c(F)cccc3Cl)c3ccc(=O)[nH]c3c2=O)cc1
